13 compounds from ChEMBL document CHEMBL1146494, “Anthrone and oxanthrone C-glycosides from Picramnia latifolia collected in Peru” (J Nat Prod, 2004) can be followed below.

≈ marks a conversion by molar mass, not a printed value.

For one data set, the system named is Lu1. Nature of the data set: Cytotoxicity against human Lu1 cells. It counts as functional. The conditions noted are these: read-out: ED50 (the source's name).
The next data set relates to MCF7. Nature of the data set: Cytotoxicity against human MCF7 cells. The conditions noted are these: read-out: ED50 (the source's name). It counts as functional.
A short description of data set [1]: Cytotoxicity against HUVEC. It counts as cell-based. The conditions noted are these: human, HUVEC cells; read-out: ED50 (the source's name).
A further data set has as its system LNCaP. In words: Cytotoxicity against human LNCAP cells. The format is functional. The conditions noted are these: read-out: ED50 (the source's name).
For data set [2], the system named is Mus musculus. In words: Toxicity in human LNCAP cells xenografted mouse at 6.25 to 50 mg/kg, ip after 4 days. The format is organism-based. More on the design: dose 6.25-50 mg/kg, route intraperitoneal. The conditions noted are these: in vivo, 96 h. Summed up:
(§1)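 In vivo hollow fiber assay in mice. Fibers containing the cancer cells were implanted at intraperitoneal and subcutaneous sites. The compound was given i.p. at 6.25, 12.5, 25 and 50 mg/kg body weight per injection, once daily for 4 days. Readouts were growth of the fiber-borne cells at each site, plus body weight and overt toxicity over the test period.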
Background: In xenograft studies the graft and the host belong to different species.

For data set [3], the system named is Mus musculus. In words: Toxicity in human MCF7 cells xenografted mouse at 6.25 to 50 mg/kg, ip after 4 days. It counts as organism-based. Further details: dose 6.25-50 mg/kg, route intraperitoneal. The conditions noted are these: in vivo, 96 h. Summed up: as §1
Data set [4] deals with Mus musculus. In words: Toxicity in human Lu1 cells xenografted mouse at 6.25 to 50 mg/kg, ip after 4 days. It counts as organism-based. Further details: dose 6.25-50 mg/kg, route intraperitoneal. The conditions noted are these: in vivo, 96 h. Summed up:
as §1

In the case of `CC[C@H](CC[C@@H](C)[C@H]1CC[C@H]2[C@@H]3CC=C4C[C@@H](O)CC[C@]4(C)[C@H]3CC[C@]12C)C(C)C` [BETA-SITOSTEROL], the EC50 in the data set with Lu1, in the data set on MCF7 and in the data set with LNCaP was greater than 5 µg/mL each time. Besides, the CC50 in data set [1] was greater than 5 µg/mL.

Turning to `Cc1cc(O[C@@H]2O[C@H](CO)[C@@H](O)[C@H](O)[C@H]2O)c2c(c1)C(=O)c1cccc(O)c1C2=O` [CHRYSOPHANEIN], the EC50 with Lu1, with MCF7 and in the data set with LNCaP was greater than 5 µg/mL throughout. Besides, the CC50 in data set [1] was greater than 5 µg/mL.

In the case of `Cc1cc(O)c2c(c1)[C@H](C[C@H]1OC[C@@H](OC(=O)c3ccccc3)[C@@H](O)[C@@H]1O)c1cccc(O)c1C2=O` [PICRAMNIOSIDE H], the EC50 with Lu1, in the data set on MCF7 and in the data set with LNCaP was greater than 5 µg/mL in each case. Besides, the CC50 in data set [1] was greater than 5 µg/mL.

Turning to `Cc1cc(O)c2c(c1)-c1cccc3ccc(O)c(c13)C2=O`, the EC50 with Lu1, in the data set with MCF7 and with LNCaP was greater than 5 µg/mL in each case. Also, the CC50 in data set [1] is greater than 5 µg/mL.

Regarding `O=c1ccc2ccc(O)cc2o1` [UMBELLIFERONE], the EC50 in the data set with Lu1, in the data set with MCF7 and with LNCaP was greater than 5 µg/mL each time. The CC50 in data set [1] was greater than 5 µg/mL.

On to `Cc1cc(O)c2c3c(cccc13)-c1cccc(O)c1C2=O`, for which the EC50 with Lu1, in the data set on MCF7 and with LNCaP was greater than 5 µg/mL in each case. In data set [1], the CC50 was greater than 5 µg/mL.

In the case of `Cc1cc(O)c2c(c1)C(=O)c1cccc(O[C@@H]3O[C@H](CO)[C@@H](O)[C@H](O)[C@H]3O)c1C2=O` [PULMATIN], the EC50 in the data set with Lu1, in the data set on MCF7 and in the data set with LNCaP was greater than 5 µg/mL throughout. The CC50 in data set [1] was greater than 5 µg/mL.

In the case of `COc1cc(O)c2c(c1)C(=O)c1c(O)cc(C)cc1C2=O`, the EC50 with Lu1, in the data set on MCF7 and in the data set with LNCaP was greater than 5 µg/mL in each case. Moreover, the CC50 in data set [1] is greater than 5 µg/mL.

As for `Cc1cc(O)c2c(c1)[C@@H](C[C@H]1OC[C@@H](OC(=O)c3ccccc3)[C@@H](O)[C@@H]1O)c1cccc(O)c1C2=O` [PICRAMNIOSIDE G], the EC50 in the data set with Lu1, with MCF7 and with LNCaP was greater than 5 µg/mL in each case. The CC50 in data set [1] was greater than 5 µg/mL.

Regarding `Cc1cc(O)c2c(c1)C(=O)c1ccc(O)c(O)c1C2=O`, the EC50 is 3 µg/mL (≈ 11.1 µM) in the data set on Lu1, 4.7 µg/mL (≈ 17.4 µM) with MCF7 and 3.6 µg/mL (≈ 13.3 µM) in the data set with LNCaP. Further, the CC50 in data set [1] was 5 µg/mL (≈ 18.5 µM). In addition, the Activity result with Mus musculus [2], in the data set with Mus musculus [3] and with Mus musculus [4] was “Non-toxic” in each case.

As for `CC[C@H](CC[C@@H](C)[C@H]1CC[C@H]2[C@@H]3CC=C4C[C@@H](O[C@@H]5O[C@H](CO)[C@@H](O)[C@H](O)[C@H]5O)CC[C@]4(C)[C@H]3CC[C@]12C)C(C)C` [SITOGLUSIDE], the EC50 with Lu1, in the data set on MCF7 and in the data set with LNCaP was greater than 5 µg/mL throughout. In addition, the CC50 in data set [1] was greater than 5 µg/mL.

On to `Cc1cc(O)c2c(c1)C(=O)c1cccc(O)c1C2=O` [CHRYSOPHANOL], for which the EC50 in the data set with Lu1, with MCF7 and with LNCaP was greater than 5 µg/mL each time. Further, in data set [1], the CC50 is greater than 5 µg/mL.

Turning to `COc1cc2ccc(=O)oc2cc1O` [SCOPOLETIN], the EC50 in the data set on Lu1, in the data set with MCF7 and in the data set with LNCaP was greater than 5 µg/mL in each case. In addition, in data set [1], the CC50 is greater than 5 µg/mL.
